The source of these data is ChEMBL document CHEMBL1140160, “Evidence for the mechanism of action of the antifungal phytolaccoside B isolated from Phytolacca tetramera Hauman” (J Nat Prod, 2008).

In data set [1] the test system is Saccharomyces cerevisiae. The data set is described as follows: Effect on (1->3)-beta-D-glucan synthase-mediated [14C]-Glucose incorporation in Saccharomyces cerevisiae assessed as residual activity after 30 mins. A digest of the protocol: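 Membrane fraction (18000g pellet) from early-log S. cerevisiae MATa trp1 ura3 leu2 his3 pep4::HIS3 nuc1::LEU2 broken with glass beads; 15 µg protein in 40 µL; compound 20 µg/assay added in MeOH; [14C]-glucose incorporation into insoluble glucan; 30 min at 30 °C, stopped with 10% TCA; duplicates; papulacandin B as standard.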

For data set [2], the system named is Neurospora crassa. The data set is described as follows: Antifungal activity against Neurospora crassa ATCC 9279 after 48 hrs by spectrophotometry. In kind it is functional. The following applies: ATCC 9279, 48 h, read-out: MIC100.
The subject of the next data set is Aspergillus niger. The data set is described as follows: Antifungal activity against Aspergillus niger ATCC 9029 after 48 hrs by spectrophotometry. It is filed as functional. To be noted: ATCC 9029, 48 h.
The test system of another data set is Aspergillus flavus. The data set is described as follows: Antifungal activity against Aspergillus flavus ATCC 9170 after 48 hrs by spectrophotometry. It is filed as functional. To be noted: ATCC 9170, 48 h, read-out: MIC100.
In a further data set the test system is Cryptococcus neoformans. The data set is described as follows: Antifungal activity against Cryptococcus neoformans ATCC 32264 after 48 hrs by spectrophotometry. It is filed as functional. To be noted: ATCC 32264, 48 h; for MIC: read-out: MIC100.
The test system of the next data set is Candida albicans. The data set is described as follows: Antifungal activity against Candida albicans ATCC 10231 after 48 hrs by spectrophotometry. It is filed as functional. To be noted: ATCC 10231, 48 h; for MIC: read-out: MIC100.
In a further data set the test system is Aspergillus fumigatus. The data set is described as follows: Antifungal activity against Aspergillus fumigatus ATCC 26934 after 48 hrs by spectrophotometry. In kind it is functional. The following applies: ATCC 26934, 48 h, read-out: MIC100.
Data set [3] relates to Saccharomyces cerevisiae. The data set is described as follows: Antifungal activity against Saccharomyces cerevisiae ATCC 9763 after 48 hrs by sorbitol protection assay by spectrophotometry. In kind it is functional. The following applies: ATCC 9763, 48 h; for MIC: read-out: MIC100. A digest of the protocol:
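S. cerevisiae ATCC 9763 by the standard broth microdilution procedure, run on duplicate plates of 2-fold dilutions, one plate with 0.8 M sorbitol added to every well as osmotic support; MICs read at 2 and 7 days.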

The nature of data set [4]: Hemolytic effect in erythrocytes upto 120 mins by spectrophotometry. In kind it is ADME, cell-based. The following applies: erythrocyte, 2 h. A digest of the protocol: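 Heparinized human red blood cells washed three times in isotonic PBS pH 7.0, made into a 4% suspension in sterile 5% glucose. Compound from DMSO stock diluted in 5% glucose to final 188 to 9 µM; incubated at 37 °C. Released haemoglobin read at 540 nm. LC100 is the lowest concentration giving complete lysis (clearing). DMSO alone served as the vehicle control.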

The target of data set [5] is T1, Chitin synthase 1 (Saccharomyces cerevisiae S288c) (UniProt P08004).
T1 sequence (whole entry): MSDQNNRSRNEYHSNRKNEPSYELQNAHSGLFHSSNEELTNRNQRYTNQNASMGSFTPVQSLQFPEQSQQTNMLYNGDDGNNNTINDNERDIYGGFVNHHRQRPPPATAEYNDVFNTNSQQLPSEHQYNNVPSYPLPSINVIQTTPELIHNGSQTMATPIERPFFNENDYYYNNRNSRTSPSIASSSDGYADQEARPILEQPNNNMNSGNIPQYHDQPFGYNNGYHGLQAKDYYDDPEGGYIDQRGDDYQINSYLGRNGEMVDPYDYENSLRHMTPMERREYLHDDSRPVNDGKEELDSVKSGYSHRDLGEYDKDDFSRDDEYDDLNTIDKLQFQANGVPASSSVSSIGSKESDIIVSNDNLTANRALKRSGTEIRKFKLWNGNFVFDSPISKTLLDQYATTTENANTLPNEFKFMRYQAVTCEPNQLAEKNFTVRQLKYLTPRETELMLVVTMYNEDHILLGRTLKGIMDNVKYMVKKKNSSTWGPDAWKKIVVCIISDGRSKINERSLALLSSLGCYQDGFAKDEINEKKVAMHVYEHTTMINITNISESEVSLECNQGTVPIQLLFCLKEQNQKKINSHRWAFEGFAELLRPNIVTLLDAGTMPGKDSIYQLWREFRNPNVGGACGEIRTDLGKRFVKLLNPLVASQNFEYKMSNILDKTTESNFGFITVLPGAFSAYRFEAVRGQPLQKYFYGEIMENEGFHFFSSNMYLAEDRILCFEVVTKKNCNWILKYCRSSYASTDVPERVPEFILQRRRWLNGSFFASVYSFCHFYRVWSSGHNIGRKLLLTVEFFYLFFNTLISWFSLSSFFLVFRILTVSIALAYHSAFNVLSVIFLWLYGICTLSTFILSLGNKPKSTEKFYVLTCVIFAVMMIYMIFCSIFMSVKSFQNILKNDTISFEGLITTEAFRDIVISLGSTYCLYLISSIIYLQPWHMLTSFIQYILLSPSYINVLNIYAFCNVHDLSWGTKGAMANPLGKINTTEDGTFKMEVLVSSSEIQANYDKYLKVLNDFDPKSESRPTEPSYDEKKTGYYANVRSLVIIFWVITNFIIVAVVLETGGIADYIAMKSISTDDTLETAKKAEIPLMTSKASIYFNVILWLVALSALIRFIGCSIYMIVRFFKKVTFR
The data set is described as follows: Enhancement of chitin synthase 1 activity in Saccharomyces cerevisiae assessed as increase in amount of cell wall chitin at 100 mg by Reissig method. The procedure, abridged: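 Untreated and 37 µM-treated S. cerevisiae cells (100 mg each) extracted with 6% KOH for 90 min, digested with chitinase and glusulase; N-acetylglucosamine measured by the Reissig reaction (potassium tetraborate, boiling 3 min, DMAB 20 min at 36-38 °C), absorbance at 585 nm; NAG as standard.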

Data set [6] has as its target Chitin synthase 1 (Neurospora crassa OR74A) (UniProt P29070). The data set is described as follows: Enhancement of chitin synthase 1 activity in Neurospora crassa assessed as increase in cell wall thickness at 37 uM by transmission electron microscopy.
In data set [7] the target is T1, Chitin synthase 1 (Saccharomyces cerevisiae S288c). The data set is described as follows: Effect on chitin synthase 1-mediated incorporation of [14C]N-Acetylglucosamine in Saccharomyces cerevisiae assessed as residual activity after 90 mins in presence of trypsin. A digest of the protocol: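 Same S. cerevisiae membrane fraction, 30 µg protein in 50 µL; compound 20 µg/assay in MeOH; zymogen activated by trypsin (2 µL of 0.25 µg/µL, 15 min, 30 °C) then stopped with trypsin inhibitor; [14C]-N-acetylglucosamine incorporation into chitin over 90 min at 30 °C, stopped with 10% TCA; duplicates; nikkomycin Z as reference.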

Data set [8] has the same target. The data set is described as follows: Effect on chitin synthase 1-mediated incorporation of [14C]N-acetylglucosamine in Saccharomyces cerevisiae assessed as residual activity after 90 mins.
Data set [9] deals with Saccharomyces cerevisiae. The data set is described as follows: Antifungal activity against Saccharomyces cerevisiae assessed as increase in cellular leakage at 74 uM relative to sodium dodecyl sulphate at 6-48 hrs using spectrophotometry. It is filed as functional. A digest of the protocol: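 S. cerevisiae ATCC 9763 grown with shaking at 30 °C to early stationary phase, washed twice, diluted to (3-5) × 10^7 cells/mL in cold MOPS buffer pH 6.0; compound at final 74 µM; 2% SDS set as 100% leakage; incubated at 30 °C and sampled at 6, 12, 24 and 48 h; supernatant absorbance at 260 nm; means of at least two independent assays; Student's test.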

The subject of data set [10] is Saccharomyces cerevisiae. The data set is described as follows: Antifungal activity against Saccharomyces cerevisiae assessed as binding to membrane ergosterol in presence of exogenous ergosterol. In kind it is functional, organism-based.
For data set [11], the target named is T1, Chitin synthase 1 (Saccharomyces cerevisiae S288c). The data set is described as follows: Enhancement of chitin synthase 1 activity in Saccharomyces cerevisiae assessed as increase in amount of cell wall chitin at 37 uM by calcofluor staining. A digest of the protocol: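 Exponentially growing S. cerevisiae ATCC 9763 in YEPD, untreated or exposed to 37 µM, washed and stained with Calcofluor white (20 µM final, 5 min, rt); fluorescence around mother and daughter cell surfaces examined by UV fluorescence microscopy, 400×, same exposure times.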

In data set [12] the target is Chitin synthase 1 (Neurospora crassa OR74A) (UniProt P29070). The data set is described as follows: Enhancement of chitin synthase 1 activity in Neurospora crassa assessed as increase in amount of cell wall chitin at 37 uM by calcofluor staining. A digest of the protocol:
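Exponentially growing N. crassa ATCC 9279 hyphae in YEPD liquid medium, untreated or exposed to 37 µM, washed and stained with Calcofluor white (20 µM final, 5 min, rt), washed; chitin visualised as bluish fluorescence under UV by fluorescence microscopy, 400×, same exposure times.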

In data set [13] the test system is Neurospora crassa. The data set is described as follows: Antifungal activity against Neurospora crassa assessed as increase in thickness of hyphae relative to control at 37 uM. It is filed as functional, organism-based. The procedure, abridged:
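N. crassa ATCC 9279, 1 × 10^5 spores/mL, grown 24 h at 28 °C with shaking (145 rpm) in YEPD with or without 37 µM. Mycelium fixed in 4% glutaraldehyde in 0.1 M cacodylate, OsO4 and KMnO4 treated, acetone-dehydrated, Spurr-embedded; ultrathin sections stained with uranyl acetate and Reynolds solution; wall thickness measured by transmission electron microscopy.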

Converted amounts (≈) assume the structure as drawn. The source made the active and inactive calls. The rule behind the calls is not given here.

Chain of Chitin synthase 1 (Neurospora crassa OR74A) (P29070 whole entry): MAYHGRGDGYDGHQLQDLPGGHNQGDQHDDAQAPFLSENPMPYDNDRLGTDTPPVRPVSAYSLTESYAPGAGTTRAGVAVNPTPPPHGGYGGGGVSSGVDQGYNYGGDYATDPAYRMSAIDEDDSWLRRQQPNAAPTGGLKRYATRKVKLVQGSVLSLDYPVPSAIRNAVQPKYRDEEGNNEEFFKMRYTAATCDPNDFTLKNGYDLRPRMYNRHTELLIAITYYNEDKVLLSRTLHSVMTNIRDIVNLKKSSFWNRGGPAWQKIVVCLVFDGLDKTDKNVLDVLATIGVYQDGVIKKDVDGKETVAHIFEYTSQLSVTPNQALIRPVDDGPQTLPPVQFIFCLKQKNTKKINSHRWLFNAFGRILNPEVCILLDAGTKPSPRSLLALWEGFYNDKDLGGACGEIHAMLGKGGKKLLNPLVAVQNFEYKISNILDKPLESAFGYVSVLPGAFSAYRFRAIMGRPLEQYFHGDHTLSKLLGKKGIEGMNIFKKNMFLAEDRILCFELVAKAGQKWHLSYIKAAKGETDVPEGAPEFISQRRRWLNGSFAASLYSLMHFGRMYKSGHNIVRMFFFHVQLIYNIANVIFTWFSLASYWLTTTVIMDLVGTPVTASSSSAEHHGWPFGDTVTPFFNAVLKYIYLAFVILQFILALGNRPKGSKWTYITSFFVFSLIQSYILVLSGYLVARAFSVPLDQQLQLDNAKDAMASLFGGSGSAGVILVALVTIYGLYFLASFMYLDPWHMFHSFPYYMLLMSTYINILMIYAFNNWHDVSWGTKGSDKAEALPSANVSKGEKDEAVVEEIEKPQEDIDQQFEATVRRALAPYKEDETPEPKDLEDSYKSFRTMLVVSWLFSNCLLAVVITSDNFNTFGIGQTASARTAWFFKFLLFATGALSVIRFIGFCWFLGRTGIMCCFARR

On to `CCC(O)/C=C/C=C/C=C/C(=O)OC[C@H]1O[C@@H](O[C@H]2[C@H](OC(=O)/C=C/C=C/CC(O)/C(C)=C/C=C/CCC(C)CC)[C@@H](O)[C@@]3(OCc4cc(O)cc(O)c43)O[C@@H]2CO)[C@H](O)[C@@H](O)[C@H]1O` (stereo partly drawn), for which the Activity in the data set with Saccharomyces cerevisiae [1] came to 5%.
Turning to `C[C@@H]1[C@H](O)[C@@H](C)/C=C/C=C/C=C/C=C/C=C/C=C/C=C/[C@H](O[C@@H]2O[C@H](C)[C@@H](O)[C@H](N)[C@@H]2O)C[C@@H]2O[C@](O)(C[C@@H](O)C[C@@H](O)[C@H](O)CC[C@@H](O)C[C@@H](O)CC(=O)O[C@H]1C)C[C@H](O)[C@H]2C(=O)O` [AMPHOTERICIN B], the MIC with Neurospora crassa [2] stood at 1 µM (≈ 0.924 µg/mL); with Aspergillus niger (read-out: MIC100) it was 0.5 µM (≈ 0.462 µg/mL); with Aspergillus flavus, 0.5 µM (≈ 0.462 µg/mL); in the data set with Cryptococcus neoformans it was 0.27 µM (≈ 0.25 µg/mL); in the data set on Candida albicans it was 0.84 µM (≈ 0.776 µg/mL); in the data set on Aspergillus fumigatus, 0.5 µM (≈ 0.462 µg/mL). Moreover, the MIC with Saccharomyces cerevisiae [3] was found to be 1.62 µM (≈ 1.5 µg/mL). In data set [4], this compound registered an LC100 of 13.5 µM.
`CC(=O)N1CCN(c2ccc(OCC3COC(Cn4ccnc4)(c4ccc(Cl)cc4Cl)O3)cc2)CC1` (stereo not drawn) [KETOCONAZOLE]: the MIC in the data set with Neurospora crassa [2] came out at 2 µM (≈ 1.06 µg/mL); in the data set on Aspergillus niger (read-out: MIC100), 0.25 µM (≈ 0.133 µg/mL); in the data set with Aspergillus flavus it was 0.5 µM (≈ 0.266 µg/mL); in the data set with Cryptococcus neoformans it was 0.5 µM (≈ 0.266 µg/mL); in the data set with Candida albicans, 1 µM (≈ 0.531 µg/mL); with Aspergillus fumigatus it was 0.13 µM (≈ 0.0691 µg/mL). Also, the MIC in the data set on Saccharomyces cerevisiae [3] turned out to be 1 µM (≈ 0.531 µg/mL).
Consider `COC(=O)[C@@]1(C)CC[C@]2(C(=O)O)CC[C@]3(C)C(=CC[C@@H]4[C@@]5(C)C[C@H](O)[C@H](O[C@@H]6OC[C@@H](O)[C@H](O)[C@H]6O)[C@@](C)(CO)[C@@H]5CC[C@]43C)[C@@H]2C1` [PHYTOLACCOSIDE B], for which the Activity with Saccharomyces cerevisiae [1] turned out to be 93.4%; in data set [5] it was 23%; in [6] it was 400 nm; in data set [7], 166%; in [8], 190%; with Saccharomyces cerevisiae [9], 17%. For the same compound, the MIC came to 74 µM (≈ 49.2 µg/mL) with Neurospora crassa [2]; 188 µM (≈ 125 µg/mL) in the data set on Aspergillus niger (read-out: MIC); 74 µM (≈ 49.2 µg/mL) in the data set with Aspergillus flavus; 112 µM (≈ 74.5 µg/mL) in the data set with Cryptococcus neoformans; 74 µM (≈ 49.2 µg/mL) in the data set with Candida albicans; 188 µM (≈ 125 µg/mL) in the data set with Aspergillus fumigatus. In addition, the MIC in the data set with Saccharomyces cerevisiae [3] is 74 µM (≈ 49.2 µg/mL). Moreover, the minimal fungicidal concentration (MFC) with Cryptococcus neoformans is 112 µM (≈ 74.5 µg/mL); in the data set with Candida albicans, 150 µM (≈ 99.7 µg/mL); against Saccharomyces cerevisiae [3], 150 µM (≈ 99.7 µg/mL). The MIC50 in the data set with Cryptococcus neoformans worked out at 9 µM (≈ 5.98 µg/mL); with Candida albicans it was 74 µM (≈ 49.2 µg/mL); in the data set with Saccharomyces cerevisiae [3] it was 18 µM (≈ 12 µg/mL). Besides, the MIC80 against Cryptococcus neoformans came out at 74 µM (≈ 49.2 µg/mL); against Candida albicans, 74 µM (≈ 49.2 µg/mL); with Saccharomyces cerevisiae [3] it was 37 µM (≈ 24.6 µg/mL). Further, the result in the data set on Saccharomyces cerevisiae [10] was inactive. For the same compound, the result (in data set [11]; in data set [12]; in the data set on Neurospora crassa [13]) was Active. For the same compound, the LC100 in data set [4] is > 188 µM.
